TAAR1 antag = antagonists of human TAAR1; Q96RJ0; CHO RD-HGA16 TAAR1, Fluo-8 calcium fluorescence, antagonist; inhibition, % at 3 µM; 1.5% of 360,000 active; AID 624466;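 active means inhibition above a per-plate cutoff, the mean inhibition of test compounds on that plate plus 3 SD, cut at about 49% in these data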
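Test system – hTAAR1-expressing CHO RD-HGA16 cells, Gα16-coupled · Also added – β-PEA at EC80 concentration, post-compound challenge · Compound – 3 µM, single point · Incubation – dye loading 75 min at 37 °C, then 30 min room temperature · Measured by – Fluo-8 intracellular calcium dye fluorescence, real-time kinetic reads · Benchmarks – vehicle and agonist controls · Replicates – singlicate, one well per test compound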
CRFBP-R2 agonist = CRF-BP/CRF-R2 complex agonism. 0.46% of 350,000 active. activation, % at 13.2 µM. HEK293 CRF-R2/CRF-BP, calcium dye fluorescence (FLIPR); percent of saturating CRF peptide response;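 active means activation of at least 50%, plus an integration ratio under a set limit after plate pattern correction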
TMEM16A inh = mouse TMEM16A channel inhibition, primary screen; Q8BHY3; HEK293 TMEM16A/YFP iodide influx fluorescence, ionomycin; normalized B-score (activity score, 25-100; higher = stronger inhibition) at 10 µM; 1.2% of 310,000 active;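 active means ratio plate-corrected score three or more library SD toward inhibition, starting fluorescence score within five deviations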;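 further: score derived from kinetic fluorescence span divided by baseline fluorescence per well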
Target sequence (Q8BHY3 whole entry, looked up): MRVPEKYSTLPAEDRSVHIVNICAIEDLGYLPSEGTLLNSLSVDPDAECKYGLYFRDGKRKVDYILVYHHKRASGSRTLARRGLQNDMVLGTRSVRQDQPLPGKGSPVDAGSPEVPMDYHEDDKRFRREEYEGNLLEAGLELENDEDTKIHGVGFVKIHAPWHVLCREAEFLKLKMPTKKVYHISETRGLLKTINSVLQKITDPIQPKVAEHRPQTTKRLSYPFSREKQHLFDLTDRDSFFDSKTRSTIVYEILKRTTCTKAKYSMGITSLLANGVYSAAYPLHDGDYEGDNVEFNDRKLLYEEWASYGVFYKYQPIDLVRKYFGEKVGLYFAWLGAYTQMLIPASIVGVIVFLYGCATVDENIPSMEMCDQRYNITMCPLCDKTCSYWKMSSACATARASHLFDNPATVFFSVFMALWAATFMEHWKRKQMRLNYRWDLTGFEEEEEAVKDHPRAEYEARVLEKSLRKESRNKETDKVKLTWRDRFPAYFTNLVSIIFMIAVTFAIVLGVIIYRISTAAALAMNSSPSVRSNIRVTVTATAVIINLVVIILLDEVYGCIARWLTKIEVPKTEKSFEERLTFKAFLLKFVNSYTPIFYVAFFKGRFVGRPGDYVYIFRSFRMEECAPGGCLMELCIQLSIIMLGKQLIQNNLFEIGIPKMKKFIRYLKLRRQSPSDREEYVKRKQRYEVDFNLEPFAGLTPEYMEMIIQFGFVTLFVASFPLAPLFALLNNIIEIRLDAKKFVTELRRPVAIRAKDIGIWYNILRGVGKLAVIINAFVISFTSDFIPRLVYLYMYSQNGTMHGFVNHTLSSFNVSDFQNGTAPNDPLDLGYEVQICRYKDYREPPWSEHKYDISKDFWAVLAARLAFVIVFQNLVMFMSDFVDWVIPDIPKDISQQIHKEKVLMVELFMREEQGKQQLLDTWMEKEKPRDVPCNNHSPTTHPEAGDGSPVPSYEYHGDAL
CRFBP-R2 block = blocks CRF-induced signaling of the CRF-BP/CRF-R2 complex | HEK293 CRF-R2/CRF-BP, CRF-induced calcium fluorescence | inhibition, % at 11.8 µM | 0.59% of 350,000 active;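 active means inhibition of the ligand-induced calcium signal above about 50% at the single tested concentration, limit read from the data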
TMEM16A act = mouse TMEM16A channel activation, primary screen; Q8BHY3; HEK293 TMEM16A/YFP-H148Q/I152L, iodide quench fluorescence; stronger effect = lower value; B-score at 10 µM; 0.3% of 340,000 active; AID 623877;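 active means fluorescence-ratio B-score plate-corrected deviation score at least 3 library SD below zero, with starting fluorescence score within 5 deviations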;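 further: channel opened by trigger with iodide after compound preincubation; score built on the fluorescence ratio of max minus min over baseline; more negative score means more quench and so TMEM16A activation or potentiation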
TAAR1 agonist = human TAAR1 agonism | activation, % at 3 µM | 0.99% of 360,000 active | CHO RD-HGA16 TAAR1, Fluo-8 calcium fluorescence; vehicle wells 0%, saturating PEA agonist 100%;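 active means activation above the mean activation of all test compounds in the run plus 3 SD, cut at about 38% in these data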
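System: CHO RD-HGA16 cells carrying human TAAR1 plus Gα16; Incubation: 17-24 h seeding, 75 min 37 °C dye, 30 min RT; Measured by: Fluo-8 fluorescence, 5 s baseline then 140 s kinetic read; Control set: DMSO and PEA EC100; Replication: single well for each compound.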
Hits are given with their value; i = inactive; nt = no result given. An excerpt weighted towards active compounds, which were near 3.9% of everything screened.

SMILES	TAAR1 antag	CRFBP-R2 agonist	TMEM16A inh	CRFBP-R2 block	TMEM16A act	TAAR1 agonist
CC(=O)c1nn(-c2ccc(C(F)(F)F)cc2)c(=O)[nH]c1=O	i	i	i	i	i	i
CC1CCCC(NC(=O)COC(=O)CCC(=O)c2ccc(F)cc2)C1C (configuration not stated)	i	i	nt	i	i	i
CCc1ccc(/C=C2/SC(=S)N(CCCC(=O)Nc3ccccc3C(=O)O)C2=O)cc1	i	i	100	i	i	i
COc1ccc(CN(C2CCCCC2C)S(=O)(=O)c2ccc(S(=O)(=O)N(C)C)cc2)cc1OC (configuration not stated)	i	147.9	i	i	-29	i
COc1cc(CC(=O)OCC(=O)Nc2sccc2C(N)=O)cc(OC)c1OC	63	i	100	i	i	i
CC(O)(c1cccnc1)c1nc(-c2ccc3c(c2)OCO3)cs1 (configuration not stated)	i	nt	nt	nt	nt	i
O=C(O)c1ccc(COc2ccc3ccccc3c2/C=C2/NC(=O)N(Cc3ccc(F)cc3)C2=O)cc1	56	i	nt	i	i	i
Oc1ccc(N=Nc2ccc3c(c2)OCCO3)c2ncccc12	79.1	i	i	i	i	i
Cc1cc(C)nc(SSc2nc(C)cc(C)n2)n1	i	i	i	i	i	46
CCCCCCc1cc2cc(S(=O)(=O)c3ccc(F)cc3)c(=O)oc2cc1O	i	54	i	i	i	i
O=C(Nc1ccn(Cc2ccccc2)n1)c1ccc2c(c1)OCO2	i	i	i	i	i	i
CN1C(=O)/C(=C/c2cccc(Cl)c2)Sc2ccc(C(=O)NCc3cccnc3)cc21	51	i	i	i	i	i
N#Cc1c(Cl)nsc1NC(=O)c1ccccc1	i	i	100	56	i	i
CN(CC(=O)Nc1ccc(Cl)cc1)CC(=O)N1CCc2ccccc21	i	i	nt	i	nt	i
O=c1c2c(nc3nc(NCc4cccc(Cl)c4)[nH]n13)CCC2	i	i	i	i	i	i
Cc1ccc(NC(=O)CN2C(=O)S/C(=C/c3ccc(-c4cc(C(=O)O)ccc4C)o3)C2=O)cc1C	i	i	100	i	i	i
CCCC(=O)Nc1c(C(=O)OCC)[nH]c2ccccc12	i	i	i	i	i	i
O=C(NCc1ccc2c(c1)OCO2)C1CCN(S(=O)(=O)c2ccc(Br)s2)CC1	i	i	i	i	-6.9	i
CCc1ccccc1N(C(=O)c1snc(C(N)=O)c1N)C(C(=O)NCC1CCCO1)c1ccc(N(C)C)cc1 (configuration not stated)	i	i	nt	i	i	i
CCCNC(=O)c1cc(S(=O)(=O)N2CCCCC2)c[nH]1	nt	i	i	i	-8.3	nt
NC(=O)C1=C[C@@H](c2ccccc2)C[C@@H](OCc2ccc(CO)cc2)O1	i	i	i	i	i	i
COC(=O)C(Cc1ccc(OC(=O)c2ccccc2C)cc1)N1Cc2ccccc2C1=O (configuration not stated)	52	i	i	i	i	i
O=c1c2ccccc2[nH]c(=S)n1C1CCCCC1	i	i	i	i	i	40.4
Cc1ccccc1N(C(=O)CNC(=O)c1ccco1)C(C(=O)NC1CCCCC1)c1cccnc1 (configuration not stated)	i	i	i	i	i	i
NCC(c1ccccc1Cl)c1c[nH]c2ccccc12 (configuration not stated)	i	i	i	i	i	i
SMILES	TAAR1 antag	CRFBP-R2 agonist	TMEM16A inh	CRFBP-R2 block	TMEM16A act	TAAR1 agonist
CC(NC(=O)CC(c1ccccc1)c1cc(Cl)ccc1O)c1ccccc1 (configuration not stated)	i	i	i	52	i	i
C/C=N\NC(=O)CNC(=O)CNC(=O)c1ccccc1	i	i	i	i	i	i
CC(C)N(C(=O)COC(=O)c1cncc(Br)c1)C(C)C	i	i	i	104.3	i	i
O=C(NCc1cccnc1)/C(=C\c1ccc(-c2ccc(Cl)c(Cl)c2)o1)S(=O)(=O)c1ccccc1	i	i	i	i	-6.1	i
COc1cc(C(=O)Nc2cccc(-c3cn4cccnc4n3)c2)cc(OC)c1OC	i	i	i	i	i	i
Cc1cc2n(n1)C(c1cn(-c3ccccc3)nc1C)Nc1ccccc1-2 (configuration not stated)	i	i	i	i	i	i
COc1ccccc1CCNC(=O)c1ccoc1C	i	i	i	i	i	39.9
COc1ccc(N2C(=O)C3CCCN3C2c2ccc(C)o2)cc1Cl (configuration not stated)	i	i	25	i	i	i
COc1cccc(CN2CCN(S(=O)(=O)c3ccc(NC(C)=O)cc3)CC2)c1OC	i	i	i	i	i	i
COc1ccccc1C1CCN(C(=O)c2ccccc2)CC1	i	i	i	i	i	i
COc1ccc(S(=O)(=O)c2nnn(-c3cccc(Cl)c3)c2N)cc1	i	i	i	i	i	46
COC(=O)c1sc2cc([N+](=O)[O-])cc(SCC(C)C)c2c1N	i	55	i	i	i	i
Cc1ccc(CNC(=O)[C@H](C)N2C(=O)N3CCc4c([nH]c5ccccc45)[C@@]3(C)C2=O)cc1	i	i	i	i	i	i
O=C(N/N=C/c1ccccn1)c1cccs1	i	i	i	62.0	i	i
Cc1c(N=Cc2nc3ccccc3[nH]2)c(=O)n(-c2ccccc2)n1C	i	i	i	i	-13	i
Nc1cc(OC(=O)c2cccs2)nn1S(=O)(=O)c1ccccc1	i	i	i	i	i	40
CON(C)S(=O)(=O)c1cccc(C(=O)N(CC(=O)Nc2ccccc2C(F)(F)F)Cc2ccco2)c1	i	i	nt	i	i	i
CCOC(=O)C1CCN(C(=O)C(=O)Nc2ccc3nc4n(c(=O)c3c2)CCCCC4)CC1	i	i	i	i	i	i
CC(C)(C)N=Cc1c(O)ccc2oc3c(c12)CCCC3	i	51	i	i	i	i
O=C(NCCc1cccs1)C1CC(c2c(Cl)cccc2Cl)=NO1 (configuration not stated)	i	i	i	i	i	47
Cc1nn(Cc2cccc(F)c2)c(C)c1NC(=O)c1ccc(COc2ccccc2Cl)cc1	101	i	i	i	i	i
COc1cccc(NC(=O)COc2ccc(Br)c(C)c2)c1	i	i	i	i	i	i
COc1ccc(-c2nc3c(c(=O)c4ccccc4n3C)c(=O)n2Cc2ccccc2)cc1	i	53	i	i	i	i
CCOc1ccc(-c2cc(C(=O)Nc3ccc(C)c(NS(C)(=O)=O)c3)[nH]n2)c(C)c1	i	nt	nt	nt	nt	i
Cc1nc(-c2ccc(F)cc2)c(CC(=O)N2CCN(S(=O)(=O)c3cccc(F)c3)CC2)s1	i	i	i	i	i	i
CCCCCCc1cc2cc(-c3nnc(-c4ccccc4OC)o3)c(=O)oc2cc1O	i	230	i	i	i	i
CC12CCC(C/C1=N\OC(=O)c1c(F)cccc1F)C2(C)C (configuration not stated)	i	i	i	95	i	i
Nc1ccc(S(=O)(=O)Nc2ccc(Cl)nn2)cc1	i	i	i	54	i	i
